Active and inactive are the calls of the source. No cut-off for these calls is given here.

These results are taken from ChEMBL document CHEMBL4400509, “Conversion of Quinazoline Modulators from Inhibitors to Activators of β-Glucocerebrosidase” (J Med Chem, 2019).

Assay [1] deals with T1, Lysosomal acid glucosylceramidase (Homo sapiens, UniProt P04062).
T1 sequence (P04062 whole entry): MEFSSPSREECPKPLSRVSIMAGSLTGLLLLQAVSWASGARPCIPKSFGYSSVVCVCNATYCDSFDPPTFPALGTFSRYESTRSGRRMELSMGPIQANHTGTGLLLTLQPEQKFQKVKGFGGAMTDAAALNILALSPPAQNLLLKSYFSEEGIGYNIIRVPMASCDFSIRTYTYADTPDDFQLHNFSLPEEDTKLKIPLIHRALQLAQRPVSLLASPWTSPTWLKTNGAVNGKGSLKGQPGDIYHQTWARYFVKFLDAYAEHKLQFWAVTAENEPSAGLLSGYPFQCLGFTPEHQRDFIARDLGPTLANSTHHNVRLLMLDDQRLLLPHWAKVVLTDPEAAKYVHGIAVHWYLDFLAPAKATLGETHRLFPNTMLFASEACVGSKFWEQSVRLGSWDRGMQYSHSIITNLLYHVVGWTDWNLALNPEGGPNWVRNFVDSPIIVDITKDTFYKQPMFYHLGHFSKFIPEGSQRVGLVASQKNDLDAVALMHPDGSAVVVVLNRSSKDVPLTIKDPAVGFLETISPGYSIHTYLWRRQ
Briefly: Activation of wild type recombinant human lysosomal beta-glucocerebrosidase using 4-methylumbelliferyl-beta-D-glucopyranoside as substrate preincubated for 5 mins followed by substrate addition and measured after 30 mins by fluorescence assay. The method in brief: (§1)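 Recombinant wild-type human GCase (velaglucerase alfa), 7.5 nM final, in 50 mM citric acid/176 mM K2HPO4/0.01% Tween-20, pH 5.9. Enzyme was preincubated 5 min at room temperature with compound (12-point series, 48 nM–100 μM final). 4MU-β-Glc (1.5 mM final) was added, and the reaction ran 30 min at 37 °C. It was stopped with 1 M NaOH/1 M glycine, pH 10, and read at ex 365/em 440 nm. Triplicate, mean.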

In assay [2] the target is T2, Lysosomal acid glucosylceramidase (Homo sapiens) (UniProt P04062).
T2 sequence (whole entry): T1 sequence (P04062 whole entry)
Briefly: Activation of wild type recombinant human lysosomal beta-glucocerebrosidase at 0.048 to 100 uM using 4-methylumbelliferyl-beta-D-glucopyranoside as substrate preincubated for 5 mins followed by substrate addition and measured after 30 mins by fluorescence assay relative to control. The method in brief:
as §1

Assay [3] addresses T1, Lysosomal acid glucosylceramidase. Briefly: Inhibition of wild type recombinant human lysosomal beta-glucocerebrosidase using 4-methylumbelliferyl-beta-D-glucopyranoside as substrate preincubated for 5 mins followed by substrate addition and measured after 30 mins by fluorescence assay.
Another assay is filed under the species Homo sapiens. Nature of the assay: Induction of post-ER GCase activity in fibroblast cells harboring N370S/84GG double mutant derived from Gaucher's disease patient at 25 uM using PFB-FDGlu as substrate preincubated for 3 days followed by substrate addition and measured after 1 hr for every 20 mins in presence of bafilomycin by fluorescence assay. In kind it is cell-based.

The test system of another assay is Fibroblast. Nature of the assay: Induction of post-ER GCase level in fibroblast cells harboring N370S/84GG double mutant derived from Gaucher's disease patient at 25 uM by immunoblotting analysis. To be noted: Homo sapiens. The class given is functional, cell-based. Summed up:
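N370S/84GG patient fibroblasts, compound-treated 3 days (DMSO 0.1% v/v vehicle) and lysed in 1% Triton X-100. Lysates were left undigested or digested with Endo H or PNGase F. They were then immunoblotted for GCase with GAPDH as loading control, and post-ER form was taken as Endo H-resistant band. n = 4.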
On the technique in general: In western blotting, separated proteins are transferred to a membrane and probed.

The AC50 is the concentration giving half of the maximal activity seen. A word on the Emax: it is the greatest response seen or fitted, relative to the assay's reference. As to `CN(Cc1ccc2c(c1)OCCO2)c1nc(-c2cccnc2)nc2ccccc12`, the AC50 in assay [1] (read-out: AC50) is 4.88 µM. Also, the Emax in assay [2] was 488%.

With `c1ccc(OCCNc2nc(-c3cccnc3)nc3ccccc23)cc1`, in assay [1] (read-out: AC50), the AC50 was found to be 1.56 µM. The maximum response (Emax) in assay [2] was 140%.

On to `CN(C[C@@H]1COc2ccccc2O1)c1nc(-c2cccnc2)nc2ccccc12`, for which the AC50 in assay [1] (read-out: AC50) amounted to 2.37 µM. Besides, the maximal effect (Emax) in assay [2] turned out to be 296%.

For orientation: IC50 means the concentration that gives 50% inhibition. As to `CN(c1nc(-c2cccnc2)nc2ccccc12)C1CCCCCC1`, the IC50 in assay [3] was 9.94 µM.

In the case of `CN(c1nc(-c2cccnc2)nc2ccccc12)C1CCCCCCC1`, in assay [3], the IC50 was 8.38 µM.

With `CN(Cc1ccc2ccccc2c1)c1nc(-c2cccnc2)nc2ccccc12`, the AC50 in assay [1] (read-out: AC50) was found to be 3.8 µM. The Emax in assay [2] stood at 155%.

Regarding `c1ccc(OCCN(CC2CC2)c2nc(-c3cccnc3)nc3ccccc23)cc1`, the AC50 entry in assay [1] is listed as “Not Active”. In assay [2], the Emax result is “inactive”.

Turning to `CN(c1nc(-c2cccnc2)nc2ccccc12)C1CCCC1`, in assay [1] (read-out: AC50), the AC50 was 6.36 µM. The Emax in assay [2] was 149%.

As for `CCN(CCOc1ccccc1)c1nc(-c2cccnc2)nc2ccccc12`, the AC50 in assay [1] (read-out: AC50) came to 5.38 µM. In addition, the Emax in assay [2] is 478%.

As to `CN(CCOCc1ccccc1)c1nc(-c2cccnc2)nc2ccccc12`, the concentration at half-maximal activity (AC50) in assay [1] (read-out: AC50) was determined as 16.9 µM. The Emax in assay [2] amounted to 394%.

As for `CN(CCOc1ccccc1)c1nc(-c2cccs2)nc2ccccc12`, in assay [1], the half-maximal activity concentration (AC50) result is listed as “Not Active”. For the same compound, in assay [2], the Emax entry was “inactive”.

For `CN1Cc2ccc(CN(C)c3nc(-c4cccnc4)nc4ccccc34)cc2C1`, the AC50 in assay [1] (read-out: AC50) is 14.9 µM. Besides, the Emax in assay [2] turned out to be 428%.

As for `c1ccc(C2CCCN(c3nc(-c4cccnc4)nc4ccccc34)C2)cc1` (configuration not stated), in assay [1] (read-out: AC50), the AC50 worked out at 4.66 µM. Besides, in assay [2], the Emax is 130%.

Turning to `c1ccc(CC2CCCN(c3nc(-c4cccnc4)nc4ccccc34)C2)cc1` (configuration not stated), in assay [1] (read-out: AC50), the AC50 was determined as 5.18 µM. In addition, the maximum response (Emax) in assay [2] came out at 160%.

For the compound `CN(CCOc1ccccc1)c1nc(-c2ccsc2)nc2ccccc12`, in assay [1], the AC50 result is recorded as “Not Active”. Besides, in assay [2], the Emax result is “inactive”.

Turning to `CN(CCOc1ccccc1)c1nc(-c2ccco2)nc2ccccc12`, the AC50 in assay [1] (read-out: AC50) is 21.7 µM. For the same compound, in assay [2], the Emax turned out to be 229%.

With `c1cncc(-c2nc(N3CCc4c([nH]c5ccccc45)C3)c3ccccc3n2)c1`, in assay [1] (read-out: AC50), the AC50 worked out at 4.27 µM. The maximal response (Emax) in assay [2] worked out at 175%.

Regarding `CN(CCOc1ccccc1)c1nc(-c2cncnc2)nc2ccccc12`, the AC50 in assay [1] (read-out: AC50) was determined as 0.89 µM. The Emax in assay [2] came to 634%.

As to `CN(Cc1nc2ccccc2o1)c1nc(-c2cccnc2)nc2ccccc12`, in assay [1] (read-out: AC50), the AC50 was 16.1 µM. For the same compound, in assay [2], the Emax was found to be 643%.

For the compound `CN(CCc1ccccc1)c1nc(-c2cccnc2)nc2ccccc12`, the AC50 in assay [1] (read-out: AC50) worked out at 1.39 µM. The Emax in assay [2] worked out at 126%.

`CN(CCOc1ccccc1)c1nc(-c2ccccn2)nc2ccccc12`: in assay [1] (read-out: AC50), the AC50 is over 50 µM.

Regarding `c1cncc(-c2nc(N3CCc4[nH]c5ccccc5c4C3)c3ccccc3n2)c1`, in assay [1], the AC50 entry is given as “Not Active”. Also, the Emax result in assay [2] was “inactive”.

Consider `CN(c1nc(-c2cccnc2)nc2ccccc12)[C@@H]1CCc2ccccc2C1`, for which the 50% inhibitory concentration (IC50) in assay [3] stood at 5.87 µM.

Consider `CN(CCOc1ccccc1)c1nc(-c2ccncc2)nc2ccccc12`, for which the AC50 in assay [1] (read-out: AC50) was determined as 2.89 µM. For the same compound, the maximal response (Emax) in assay [2] is 690%.

As to `CN(CCOc1ccccc1)c1nc(-c2ccccc2)nc2ccccc12`, the AC50 entry in assay [1] is “Not Active”. Besides, the Emax result in assay [2] is “inactive”.

For the compound `CN(c1nc(-c2cccnc2)nc2ccccc12)[C@H]1CCc2ccccc2C1`, the IC50 in assay [3] stood at 0.43 µM.

With `CN(Cc1ccc2nsnc2c1)c1nc(-c2cccnc2)nc2ccccc12`, the AC50 in assay [1] (read-out: AC50) is 1.84 µM. The Emax in assay [2] was determined as 337%.

Consider `CCCN(CCOc1ccccc1)c1nc(-c2cccnc2)nc2ccccc12`, for which the half-maximal activity concentration (AC50) in assay [1] (read-out: AC50) amounted to 3.18 µM. The Emax in assay [2] was found to be 132%.

As to `c1ccc(CC2CCCCN2c2nc(-c3cccnc3)nc3ccccc23)cc1` (configuration not stated), the AC50 in assay [1] (read-out: AC50) stood at 4.47 µM. In addition, the Emax in assay [2] was 364%.

Regarding `c1ccc(COCCNc2nc(-c3cccnc3)nc3ccccc23)cc1`, the 50% inhibitory concentration (IC50) in assay [3] was determined as 7.3 µM.

As for `CC(CNc1nc(-c2cccnc2)nc2ccccc12)Oc1ccccc1` (configuration not stated), the IC50 in assay [3] stood at 4.24 µM.

With `OC[C@H]1CNC[C@@H](O)[C@@H]1O`, the result in the assay filed under Homo sapiens and in the assay on Fibroblast was inactive.

For the compound `CC(COc1ccccc1)Nc1nc(-c2cccnc2)nc2ccccc12` (configuration not stated), the 50% inhibitory concentration (IC50) in assay [3] is 1.88 µM.

With `c1cncc(-c2nc(N3CCOc4ccccc4C3)c3ccccc3n2)c1`, the AC50 in assay [1] (read-out: AC50) stood at 9.74 µM. Also, the Emax in assay [2] was 438%.

Turning to `CN(CCCCc1ccccc1)c1nc(-c2cccnc2)nc2ccccc12`, in assay [1] (read-out: AC50), the AC50 was determined as 3.99 µM. Besides, in assay [2], the Emax amounted to 190%.

For the compound `CN(CCOc1ccccc1)c1nc(-c2cccnc2)nc2ccccc12`, the AC50 in assay [1] (read-out: AC50) is 2.3 to 3.55 µM. The Emax in assay [2] was in the range of 552 to 761%.

In the case of `CN(Cc1cnc2ccccc2n1)c1nc(-c2cccnc2)nc2ccccc12`, the AC50 in assay [1] (read-out: AC50) was 1.63 µM. For the same compound, the Emax in assay [2] was found to be 674%.

Turning to `CC(COc1ccccc1)N(C)c1nc(-c2cccnc2)nc2ccccc12` (configuration not stated), in assay [1] (read-out: AC50), the half-maximal activity concentration (AC50) came to 7.52 µM. Moreover, the maximal effect (Emax) in assay [2] was found to be 345%.

Turning to `CN(c1nc(-c2cccnc2)nc2ccccc12)C1CCCCC1`, in assay [1] (read-out: AC50), the AC50 amounted to 2.36 µM. In addition, the Emax in assay [2] came out at 137%.

On to `c1ccc(OCCCNc2nc(-c3cccnc3)nc3ccccc23)cc1`, for which the IC50 in assay [3] was 2.54 µM.

For the compound `CN(Cc1nc2ccccc2s1)c1nc(-c2cccnc2)nc2ccccc12`, in assay [1] (read-out: AC50), the AC50 was found to be 6.9 µM. The Emax in assay [2] worked out at 517%.

As to `CN(CCOc1ccccc1)c1nc(-c2ccoc2)nc2ccccc12`, the AC50 in assay [1] (read-out: AC50) is 1.68 µM. In addition, in assay [2], the maximal effect (Emax) was determined as 145%.

With `c1ccc(O[C@@H]2CCCN(c3nc(-c4cccnc4)nc4ccccc34)C2)cc1`, the AC50 in assay [1] (read-out: AC50) was 3.65 µM. In addition, in assay [2], the Emax was found to be 302%.

As for `c1ccc(O[C@H]2CCCN(c3nc(-c4cccnc4)nc4ccccc34)C2)cc1`, in assay [1] (read-out: AC50), the AC50 turned out to be 4.75 µM. For the same compound, the Emax in assay [2] came out at 237%.

Turning to `CN(CCCc1ccccc1)c1nc(-c2cccnc2)nc2ccccc12`, in assay [2], the maximal response (Emax) came out at 223%.

On to `CN(CCCOc1ccccc1)c1nc(-c2cccnc2)nc2ccccc12`, for which the AC50 in assay [1] (read-out: AC50) worked out at 6.16 µM. Further, in assay [2], the Emax was determined as 208%.

For `c1ccc(OC2CCN(c3nc(-c4cccnc4)nc4ccccc34)C2)cc1` (configuration not stated), in assay [1] (read-out: AC50), the AC50 was 1.17 µM. For the same compound, the Emax in assay [2] stood at 276%.

As for `CN(Cc1nc2ccccc2[nH]1)c1nc(-c2cccnc2)nc2ccccc12`, the AC50 in assay [1] (read-out: AC50) came out at 7.92 µM. For the same compound, in assay [2], the Emax came out at 197%.

With `CN(Cc1ccc2c(c1)OCO2)c1nc(-c2cccnc2)nc2ccccc12`, in assay [1] (read-out: AC50), the AC50 amounted to 1.63 µM. Also, the Emax in assay [2] stood at 160%.

For the compound `c1cncc(-c2nc(N3CCCOCC3)c3ccccc3n2)c1`, the AC50 in assay [1] (read-out: AC50) was found to be 44.1 µM. In addition, the Emax in assay [2] came out at 423%.

Regarding `CC(CN(C)c1nc(-c2cccnc2)nc2ccccc12)Oc1ccccc1` (configuration not stated), the AC50 in assay [1] (read-out: AC50) was 8.97 µM. The Emax in assay [2] is 390%.
